# Calb biofilm kill: mixture kills Candida albicans biofilm cells. C. albicans biofilm persisters + clotrimazole, fluorescence viability; primary screen in compound mixtures of four per well. inhibition, % at 7.6 µM. 120,000 tested, 0.02% active. AID 1242;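 active = inhibition above 30.3% in the primary screen of four-compound pools, then above 30% when the compound was retested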;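 note: compounds exposed to preformed 24 h biofilms for 48 h; 0% = untreated biofilm control and 100% = clotrimazole plus chlorhexidine kill blank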
#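 Incubation: 24 h biofilm formation, then 48 h compound exposure, 37 °C | Material: C. albicans biofilms | Buffer or medium: RPMI/MOPS medium, pH 7.0 | Measured by: 2-h Alamar Blue fluorescence, 535/590 nm excitation/emission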
# ROMK mod: modulators of human ROMK potassium channel. Tet-inducible ROMK, thallium flux fluorescence; actives lie on both sides. B-score at 10 µM. 130,000 tested, 2% active;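 active = signal ratio slope over the read window, or its plate-corrected B-score, at least 3 SD from the plate mean, either direction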;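 note: B-score of the F/F0 ratio slope over 7 to 12 s after thallium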
# TRPML3 agonist: agonists of human TRPML3 channel. activation, % at 3 µM. 220,000 tested, 0.29% active. HEK293 TRPML3-YFP, Fluo-8 calcium fluorescence; 100% = the carbachol control signal. Q8TDD5;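 active = activation above its plate's cutoff, the mean activation of the plate's test wells plus 3 SD, cut at about 12% in these data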;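 note: 0% = DMSO only wells and 100% = carbachol wells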
#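 Test system – HEK293 line with stable expression of human TRPML3-YFP channel · Control set – carbachol 87 µM final as high control (100%), DMSO as low control (0%) · Signal – Fluo-8 calcium dye fluorescence, ex 470-495, em 515-575 nm · Incubation – 1-h 37 °C dye load, 5-s basal, 120-s post-compound reads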
# ABCG2 inh: inhibitors of human ABCG2 transporter, ABCB1 counter-screen; IgMXP3 cells, JC-1 efflux, flow cytometry; inhibition, % at 6.6 µM; 190,000 tested, 0.1% active; AID 1325;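 active = inhibition above 80%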;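 note: 0% = DMSO and 100% = nicardipine control wells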
# Target sequence (Q9UNQ0 whole entry, looked up): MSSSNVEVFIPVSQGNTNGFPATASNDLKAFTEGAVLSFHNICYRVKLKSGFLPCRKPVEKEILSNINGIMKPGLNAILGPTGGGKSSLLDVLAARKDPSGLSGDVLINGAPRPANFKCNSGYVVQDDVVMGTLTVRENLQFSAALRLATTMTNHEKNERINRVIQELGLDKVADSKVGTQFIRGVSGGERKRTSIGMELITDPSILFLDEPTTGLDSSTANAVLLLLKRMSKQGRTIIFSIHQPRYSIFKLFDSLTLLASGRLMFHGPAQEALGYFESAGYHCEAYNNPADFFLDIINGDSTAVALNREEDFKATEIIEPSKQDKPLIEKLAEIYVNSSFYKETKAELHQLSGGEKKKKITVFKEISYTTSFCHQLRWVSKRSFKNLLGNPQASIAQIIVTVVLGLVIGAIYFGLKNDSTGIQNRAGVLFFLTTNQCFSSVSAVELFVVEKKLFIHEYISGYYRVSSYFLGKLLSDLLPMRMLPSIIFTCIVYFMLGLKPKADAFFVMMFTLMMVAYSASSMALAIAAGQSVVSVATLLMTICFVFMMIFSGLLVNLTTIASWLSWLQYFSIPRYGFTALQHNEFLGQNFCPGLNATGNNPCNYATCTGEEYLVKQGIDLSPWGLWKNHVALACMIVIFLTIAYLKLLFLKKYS
#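 Test system: IgMXP3 (ABCG2) plus far-red-tagged CCRF-Adr (ABCB1) cells. Reagent: JC-1 dye as substrate. Timing: 10 min exposure at 25 °C with rotation, no wash. Measured by: flow cytometric JC-1 green MFI at 530 nm. Read-out: percent efflux inhibition, scaled nicardipine 100% to DMSO 0%. Control set: nicardipine and DMSO wells.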
# zfTRPN1 agonist: zebrafish TRPN1 (NompC) channel agonism; HEK293 zebrafish TRPN1-YFP, Fluo-8 calcium fluorescence; 100% = response to 87 µM carbachol; AID 1424; 220,000 tested, 0.18% active; activation, % at 3 µM;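 active = activation above its plate's cutoff, the mean activation of test wells on that plate plus 3 SD, cut at about 19% in these data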;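 note: 0% = DMSO alone and 100% = 87 µM carbachol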
#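 Material – zebrafish TRPN1-YFP in HEK293 cells · Doses – 3 µM single point · Schedule – dye 1 h 37 °C plus 30 min RT · Signal – Fluo-8 calcium fluorescence, excitation 470-495 nm, emission 515-575 nm · Read-out – % activation versus carbachol response · Control set – carbachol high, DMSO low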
# ABCB1 inh: blocks JC-1 efflux by human ABCB1 transporter; inhibition, % at 6.6 µM; 190,000 tested, 0.067% active; AID 1326; CCRF-Adr cells, flow cytometry; P08183; in the data active = inhibition above about 40%;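 note: 0% = vehicle and 100% = reference inhibitor; higher value means more JC-1 retained so stronger ABCB1 efflux block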
# ABCB1 single pt: confirmation of human ABCB1 transporter inhibitors, ABCG2 counter-screen. shares compounds with ABCG2 inh. CCRF-Adr cells, JC-1 efflux, flow cytometry. inhibition, % at 6.6 µM. 270 tested, 7% active. AID 1451;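 active = inhibition of pump activity above 50%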;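 note: 0% = DMSO and 100% = nicardipine full pump inhibition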
# ABCG2 confirm: inhibits human ABCG2 efflux, confirmed at single point | shares compounds with ABCG2 inh | IgMXP3 cells, JC-1 efflux, flow cytometry | inhibition, % at 6.6 µM | 270 tested, 6% active | AID 1453;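 active = inhibition above 50%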;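 note: 0% = DMSO wells and 100% = nicardipine pump inhibitor wells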
# IgMXP3 autofluor: counter-screen for ABCG2 inhibitors: compound fluorescence in IgMXP3 cells. shares compounds with ABCG2 inh. compound autofluorescence 488/530 nm, flow; stronger effect = higher value. fluorescence at 6.6 µM. 270 tested, 30% active. AID 1480;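 active = fluorescence in ABCG2-expressing cells above the plate's control-well mean plus 3 SD, cut at about 15 in these data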;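 note: median cell fluorescence with compound minus that of DMSO-treated control cells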
# CCRF autofluor: CCRF-Adr autofluorescence flag for ABCB1 confirmation; shares compounds with ABCG2 inh; CCRF-Adr cells, compound autofluorescence 488/530 nm, flow cytometry; stronger effect = higher value; fluorescence at 6.6 µM; 270 tested, 30% active; AID 1483;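 active = fluorescence beyond the plate control mean plus 3 SD, with a fluorescence-to-maximum score over 2, cut at about 25 in these data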
# * marks the source's active call; other numbers are inactive results; nt = no result shown; + = active, no number. This excerpt belongs to a sample that is enriched for hits.
SMILES,Calb biofilm kill,ROMK mod,TRPML3 agonist,ABCG2 inh,zfTRPN1 agonist,ABCB1 inh,ABCB1 single pt,ABCG2 confirm,IgMXP3 autofluor,CCRF autofluor
C=CCNC(=O)c1ccccc1NC(=O)COc1ccccc1,5,0.51,0,11,-1,1,nt,nt,nt,nt
CCCCN(CC)c1nc(N)c2c(N)nc(OCC)cc2c1C#N,nt,-0.94,1,78,0,4,9,33,-0.14,-2.6
COc1ccc2cc3cc(C(=O)Nc4ccccc4N4CCN(C)CC4)oc3nc2c1,nt,nt,1,53,1,47*,25,18,11,-1.4
Cc1ccc(SC(=O)c2c([N+](=O)[O-])c(C)nn2C)cc1,6,0.59,1,nt,-3,nt,nt,nt,nt,nt
Nc1ccc(N2CCCCC2)c(S(=O)(=O)Nc2ccccc2Cl)c1,2,nt,-1,nt,-1,nt,nt,nt,nt,nt
COc1cccc2cc(C(=O)C3=C(O)C(=O)N(CCN(C)C)C3c3ccc(Cl)cc3)oc12 (centres undefined),19,nt,1,nt,0,nt,nt,nt,nt,nt
COc1ccc(-c2nc3c(=O)n(C)c(=O)[nH]c3n2CCc2ccccc2)cc1,nt,nt,0,0,1,0,nt,nt,nt,nt
N#Cc1ccc(-c2ccc(OCC(=O)NCCc3ccccc3)cc2)cc1,18,nt,1,82*,0,0,0,32,2.8,31*
COCCN1Cc2cccc(C(=O)Nc3c(C)cc(C)cc3C)c2C1=O,nt,-1,0,7,3,2,nt,nt,nt,nt
CCOC(=O)c1cc(-c2ccc(Cl)cc2)nc2onc(C)c12,nt,-0.051,1,83*,-1,1,2,37,2.5,9.5
CCN1/C(=C/c2ccc3cc(C)ccc3[n+]2CC)Sc2cc(C)ccc21,26,nt,13*,+,33*,10,114*,8,118*,187*
COc1cccc(-c2nc(N3CC(C)CC(C)C3)c3ccccc3n2)c1O (centres undefined),nt,0.46,0,61,0,12,72*,46,-1.9,-4.9
CCS(=O)(=O)c1nc(S(=O)(=O)c2ccc(Cl)cc2)c(NCCOC)s1,15,1.3,0,1,2,0,nt,nt,nt,nt
Cc1ccc(NC(=O)Nc2ccccc2)cc1[N+](=O)[O-],6,-0.62,8,95*,16,17,2,26,-0.99,-2.1
CCOC(=O)C1=C(O)/C(=C/c2ccc(OCC(=O)O)c(OC)c2)SC1=Nc1ccc(OCC)cc1,20,nt,0,16,1,50*,-1,5,-1.8,-3.4
CC1=C(O)C(=O)OC1c1c(Cl)cccc1Cl (centres undefined),20,0.87,1,nt,0,nt,nt,nt,nt,nt
C/C(=N/N=C1\SCC(=O)N1c1ccccc1)c1ccc(C)cc1,5,0.71,-1,nt,-1,nt,nt,nt,nt,nt
CC/C(=N\NC(=O)c1ccc(CN(C)S(=O)(=O)c2ccc(C)cc2)cc1)c1ccc(OC(F)F)cc1,12,-1.4,1,0,0,0,nt,nt,nt,nt
COCCn1c(SCC(=O)N2CCc3ccccc3C2)nc2cc(Cl)ccc2c1=O,3,-1.1,1,26,1,33,27,29,-1.5,-3.6
CC(C(=O)NN)c1ccc([N+](=O)[O-])cc1 (centres undefined),16,-0.82,-1,23,-1,2,nt,nt,nt,nt
O=C(NCC1OCCc2ccccc21)c1ccc(NC(=O)c2ccc(Cl)cc2Cl)cc1 (centres undefined),11,nt,1,111*,-1,95*,6,43,1.7,-1.3
CCOC(=O)C1=C(CNCc2ccc(C)cc2)NC(=O)NC1c1cc(C)ccc1C (centres undefined),nt,-2.1,-1,25,-2,40,15,13,-1.8,-4.6
O=C(CSc1ncccn1)NCc1cccc(Cl)c1,1,-1,-1,0,0,0,nt,nt,nt,nt
CCC(C)C(=O)Nc1nc2ccc(OC)cc2s1 (centres undefined),33,nt,1,nt,0,nt,nt,nt,nt,nt
Cc1ccc(CNC(=O)CNC(=S)N(Cc2ccccc2)Cc2ccccc2F)cc1,14,-2,0,5,0,2,nt,nt,nt,nt
SMILES,Calb biofilm kill,ROMK mod,TRPML3 agonist,ABCG2 inh,zfTRPN1 agonist,ABCB1 inh,ABCB1 single pt,ABCG2 confirm,IgMXP3 autofluor,CCRF autofluor
Cn1c(=O)c(NCCc2ccccc2)c2c3c(cccc31)C(=O)c1ccccc1-2,nt,nt,83*,151*,126*,70*,10,33,55*,143*
Cc1cc(C)c2c(SC(C)C)nc(N)nc2n1,18,nt,0,nt,1,nt,nt,nt,nt,nt
CCOC(=O)c1c(C)nc(SC)c(C#N)c1-c1ccccc1,17,nt,0,85*,-2,0,1,13,-0.29,0.56
O=C(Cc1ccccc1)Nc1cc(Cl)ccc1Sc1ccccc1,4,-0.072,-1,89*,0,5,4,8,-1.7,4.7
CN(C)CCCNC(=O)C(=O)NCC1CCCO1 (centres undefined),19,0.25,1,6,2,1,nt,nt,nt,nt
COc1ccc(/C=C2\CN(Cc3ccccc3)C/C(=C\c3ccc(OC)cc3OC)C2=O)c(OC)c1,nt,nt,0,-1,1,-1,nt,nt,nt,nt
Cc1ccccc1N(CC(=O)NC1CCCC1)C(=O)c1oc(C(C)(C)C)cc1C,nt,nt,0,1,1,1,nt,nt,nt,nt
Clc1ccc(Cl)c(-c2ccc(/C=N/c3ncn[nH]3)o2)c1,nt,-2.1,-1,83*,0,4,0,9,1.1,-0.64
CCOC(=O)c1sc2cc([N+](=O)[O-])cc(SCCO)c2c1N,4,-0.097,2,82*,3,2,1,21,1.4,-0.69
Cc1nc(C/C(=N\N)c2ccc(O)cc2O)cs1,0,0.36,1,-1,0,0,nt,nt,nt,nt
CCCNC(=O)Cn1c(=O)/c(=C\c2ccc(-c3ccc([N+](=O)[O-])cc3)o2)s/c1=C\C(=O)C(C)(C)C,9,nt,3,159*,16,129*,-90,-116,524*,441*
Cc1cccc(C(=O)N2CCN(Cc3ccc4c(c3)OCO4)CC2)c1,nt,nt,0,0,1,0,nt,nt,nt,nt

# Screens deposited in PubChem BioAssay by several laboratories.
